Source: ChEMBL document CHEMBL2440032, “Synthesis of sterically encumbered 11β-aminoprogesterone derivatives and evaluation as 11β-hydroxysteroid dehydrogenase inhibitors and mineralocorticoid receptor antagonists” (Bioorg Med Chem, 2013)
The source made the active and inactive calls. No cut-off for these calls is given here.

Experiments:
[1] = molecular target: T1, 11-beta-hydroxysteroid dehydrogenase 1 (Homo sapiens, UniProt P28845); assay: Inhibition of human recombinant 11beta-HSD1 expressed in HEK293 cells assessed as inhibition of [1,2,-3H]-cortisone to [3H]cortisol preincubated at 10 uM for 10 mins before substrate addition by scintillation counting; type: cell-based
Procedure, shortened: (§1)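 Lysates of HEK-293 cells expressing human 11βHSD1, in buffer with 1 mM MgCl2, 250 mM sucrose and 20 mM Tris–HCl pH 7.4, sonicated and used at once. Incubated 10 min at 37 °C with 200 nM [1,2-3H]cortisone and 500 µM NADPH. Stopped with excess unlabeled cortisone/cortisol in methanol, then TLC separation and scintillation counting for substrate conversion. Three independent experiments.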
Target sequence in this assay (P28845 whole entry, looked up): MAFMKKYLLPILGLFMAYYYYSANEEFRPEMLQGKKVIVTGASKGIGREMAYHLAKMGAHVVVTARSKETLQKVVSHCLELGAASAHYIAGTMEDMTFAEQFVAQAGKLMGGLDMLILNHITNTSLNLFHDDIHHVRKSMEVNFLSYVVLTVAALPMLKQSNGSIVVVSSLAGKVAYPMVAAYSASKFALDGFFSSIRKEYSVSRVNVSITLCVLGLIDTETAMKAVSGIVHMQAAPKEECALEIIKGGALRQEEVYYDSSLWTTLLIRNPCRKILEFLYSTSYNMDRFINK

[2] = molecular target: T2, 11-beta-hydroxysteroid dehydrogenase type 2 (Homo sapiens, UniProt P80365); assay: Inhibition of human recombinant 11beta-HSD2 expressed in HEK293 cells assessed as inhibition of [1,2,6,7-3H]-cortisol to [3H]cortisone preincubated for 10 mins before substrate addition by scintillation counting; type: cell-based
T2 sequence (P80365 whole entry): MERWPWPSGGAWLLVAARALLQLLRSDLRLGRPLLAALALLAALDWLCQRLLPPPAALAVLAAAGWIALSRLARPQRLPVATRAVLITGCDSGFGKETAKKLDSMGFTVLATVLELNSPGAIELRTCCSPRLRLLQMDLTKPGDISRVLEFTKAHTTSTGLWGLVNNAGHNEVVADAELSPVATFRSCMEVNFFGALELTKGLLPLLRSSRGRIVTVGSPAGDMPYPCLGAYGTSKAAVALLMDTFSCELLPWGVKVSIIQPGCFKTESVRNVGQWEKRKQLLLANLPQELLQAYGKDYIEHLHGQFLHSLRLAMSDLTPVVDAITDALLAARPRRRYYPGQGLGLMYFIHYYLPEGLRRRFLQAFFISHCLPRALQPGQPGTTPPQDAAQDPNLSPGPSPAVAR

[3] = molecular target: T3, Mineralocorticoid receptor (Homo sapiens, UniProt P08235); assay: (§2) Antagonist activity at human recombinant mineralocorticoid receptor expressed in HEK-293 cells after 24 hrs assessed as inhibition of aldosterone-induced receptor activity by […]; type: cell-based, HEK293
T3 sequence (P08235 whole entry): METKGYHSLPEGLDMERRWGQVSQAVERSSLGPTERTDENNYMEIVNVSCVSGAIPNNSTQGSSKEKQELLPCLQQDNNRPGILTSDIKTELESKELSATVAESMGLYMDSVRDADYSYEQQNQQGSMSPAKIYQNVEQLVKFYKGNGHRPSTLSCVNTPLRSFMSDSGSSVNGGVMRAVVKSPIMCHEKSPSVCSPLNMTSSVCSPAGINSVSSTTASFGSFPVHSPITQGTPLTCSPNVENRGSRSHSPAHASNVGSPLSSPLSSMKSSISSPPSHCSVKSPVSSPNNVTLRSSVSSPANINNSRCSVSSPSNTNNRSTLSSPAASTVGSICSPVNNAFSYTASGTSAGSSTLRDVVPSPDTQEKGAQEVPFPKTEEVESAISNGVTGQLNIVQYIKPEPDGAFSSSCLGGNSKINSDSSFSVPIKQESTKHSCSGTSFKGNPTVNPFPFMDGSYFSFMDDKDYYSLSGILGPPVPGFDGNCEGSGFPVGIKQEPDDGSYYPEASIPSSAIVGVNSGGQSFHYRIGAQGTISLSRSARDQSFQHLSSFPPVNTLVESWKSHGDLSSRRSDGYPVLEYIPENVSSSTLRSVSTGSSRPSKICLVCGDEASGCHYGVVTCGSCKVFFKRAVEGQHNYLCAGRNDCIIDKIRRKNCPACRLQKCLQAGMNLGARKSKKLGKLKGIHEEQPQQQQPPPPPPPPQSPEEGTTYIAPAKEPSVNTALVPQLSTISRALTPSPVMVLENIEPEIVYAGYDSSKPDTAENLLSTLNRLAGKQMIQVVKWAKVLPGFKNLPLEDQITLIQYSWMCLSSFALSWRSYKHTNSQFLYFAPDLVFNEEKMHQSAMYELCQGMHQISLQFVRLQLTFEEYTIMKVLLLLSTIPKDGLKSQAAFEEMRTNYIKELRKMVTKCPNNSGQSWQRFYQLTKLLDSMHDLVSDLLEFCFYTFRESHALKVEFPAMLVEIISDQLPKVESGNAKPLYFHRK
Procedure, shortened: (§3)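 HEK-293 cells, 150,000 per well, plated for 24 h, then calcium-phosphate transfected with pMMTV-lacZ β-galactosidase reporter, pCMV-LUC luciferase control and human MR plasmid. Cells were washed with charcoal-treated DMEM containing 10% FBS, then exposed to a range of compound concentrations with or without 10 nM aldosterone. Readout was β-galactosidase normalized to luciferase, relative to vehicle. Three independent experiments.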

[4] = molecular target: T4, Mineralocorticoid receptor (Homo sapiens) (UniProt P08235); assay: (§4) Transactivation of human recombinant mineralocorticoid receptor expressed in HEK-293 cells after 24 hrs […]; type: cell-based; details: HEK293; procedure, shortened: as §3
T4 sequence (whole entry): T3 sequence (P08235 whole entry)

[5] = molecular target: T1, 11-beta-hydroxysteroid dehydrogenase 1; assay: Inhibition of human recombinant 11beta-HSD1 expressed in HEK293 cells assessed as inhibition of [1,2,-3H]-cortisone to [3H]cortisol preincubated for 10 mins before substrate addition by scintillation counting; type: cell-based; procedure, shortened: as §1
Target sequence in this assay (P28845 whole entry): as the sequence (P28845 whole entry, looked up) above

[6] = molecular target: T4, Mineralocorticoid receptor (Homo sapiens); assay: as §2; type: cell-based; details: HEK293; procedure, shortened: as §3
[7] = molecular target: T3, Mineralocorticoid receptor; assay: as §4; type: cell-based, HEK293; procedure, shortened: as §3
[8] = molecular target: T3, Mineralocorticoid receptor; assay: Transactivation of wild-type human recombinant mineralocorticoid receptor expressed in COS7 cells after 24 hrs by luciferase reporter gene assay; type: cell-based, COS-7

Structure (SMILES)	inhibition [1] [%]	IC50 [2] [nM]	further results
CC(=O)[C@H]1CC[C@H]2[C@@H]3CCC4=CC(=O)CC[C@]4(C)[C@H]3[C@@H](NC[C@@H](CO)NC(=O)OC(C)(C)C)C[C@]12C	< 70	4210	
CC(=O)[C@H]1CC[C@H]2[C@@H]3CCC4=CC(=O)CC[C@]4(C)[C@H]3[C@@H](NS(=O)(=O)c3ccccc3[N+](=O)[O-])C[C@]12C			IC50 [3]: 10900 nM; Activity [4]: inactive
CCOC(=O)/C(CN[C@H]1C[C@]2(C)[C@@H](C(C)=O)CC[C@H]2[C@@H]2CCC3=CC(=O)CC[C@]3(C)[C@H]21)=N\O	> 70	1050	IC50 [5]: 640 nM
CC(=O)[C@H]1CC[C@H]2[C@@H]3CCC4=CC(=O)CC[C@]4(C)[C@H]3[C@@H](NCC(=O)OC(C)(C)C)C[C@]12C		2410	
CC(=O)[C@H]1CC[C@H]2[C@@H]3CCC4=CC(=O)CC[C@]4(C)[C@H]3[C@@H](NC[C@@H](N)C(=O)O)C[C@]12C			inhibition [6]: inactive; EC50 [7]: 4100 nM
CC(=O)[C@H]1CC[C@H]2[C@@H]3CCC4=CC(=O)CC[C@]4(C)[C@H]3[C@@H](N)C[C@]12C [11BETA-AMINOPROGESTERONE]		2200	
CC(=O)[C@H]1CC[C@H]2[C@@H]3CCC4=CC(=O)CC[C@]4(C)[C@H]3[C@@H](NC[C@H](N)C(=O)O)C[C@]12C	< 70	6760	
CC(=O)[C@H]1CC[C@H]2[C@@H]3CCC4=CC(=O)CC[C@]4(C)[C@H]3[C@H](O)C[C@]12C	> 70		IC50 [5]: 630 nM
CC(=O)[C@H]1CC[C@H]2[C@@H]3CCC4=CC(=O)CC[C@]4(C)[C@H]3[C@@H](O)C[C@]12C [11BETA-HYDROXYPROGESTERONE]	> 70		EC50 [8]: 50 nM; inhibition [6]: inactive; EC50 [7]: 14000 nM; IC50 [5]: 1160 nM
CC(=O)[C@H]1CC[C@H]2[C@@H]3CCC4=CC(=O)CC[C@]4(C)[C@H]3[C@@H](NC[C@H]3COC(C)(C)N3C(=O)OC(C)(C)C)C[C@]12C	< 70	5850	
CC(=O)[C@H]1CC[C@H]2[C@@H]3CCC4=CC(=O)CC[C@]4(C)[C@H]3[C@@H](N=[N+]=[N-])C[C@]12C [11BETA-AZIDOPROGESTERONE]			IC50 [3]: 3500 nM; Activity [4]: inactive
CC(=O)[C@H]1CC[C@H]2[C@@H]3CCC4=CC(=O)CC[C@]4(C)[C@H]3[C@@H](NCC(=O)O)C[C@]12C		2690	
